# Legend:
# [1] = Lipophilicity, logD of compound; conditions: octanol/water
# [2] = Inhibition of human electron transport chain complex 1 in human NCI-H1299 cells assessed as reduction in cellular ATP level measured after 24 hrs by CellTiter-Glo assay; assay type: cell-based
# Outline: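 ATP-dependent luciferase luminescence read in H1299 cells, first without (M1) and then after adding the complex II substrate succinate (M2), to separate complex I block from downstream respiratory-chain inhibition or uncoupling.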
# [3] = Metabolic stability in rat hepatocyte assessed as maximum bioavailability measured up to 90 mins by LC-MS/MS analysis; assay type: ADME; conditions: for Fh at 1.5 h: rat hepatocytes, read-out: Fmax
# [4] = Blood clearance in male Wistar rat at 0.3 to 5 mg/kg, iv and po by LC-MS/MS analysis; assay type: ADME, organism-based; conditions: dose 0.3-5 mg/kg
# [5] = Volume of distribution at steady state in Wistar rat plasma at 0.4 mg/kg, iv by LC-MS/MS analysis; assay type: ADME, organism-based; conditions: read-out: Vdss
# [6] = Inhibition of mouse electron transport chain complex 1 assessed as reduction in cellular ATP measured after 24 hrs by celltiter-glo assay
# [7] = Inhibition of dog electron transport chain complex 1 assessed as reduction in cellular ATP measured after 24 hrs by celltiter-glo assay; conditions: Canis lupus familiaris
# [8] = Clearance in male Wistar rat blood at 0.4 mg/kg, iv by LC-MS/MS analysis
# [9] = Half life in Wistar rat plasma at 0.4 mg/kg, iv by LC-MS/MS analysis; assay type: ADME, organism-based
# [10] = Inhibition of rat electron transport chain complex 1 assessed as reduction in cellular ATP measured after 24 hrs by celltiter-glo assay
# [11] = Plasma protein binding in mouse assessed as fraction unbound incubated for 6 to 8 hrs by LC-MS/MS analysis; assay type: ADME, cell-free; conditions: time 6-8 hrs
# [12] = AUC in Wistar rat plasma at 0.8 mg/kg, po by LC-MS/MS analysis; assay type: ADME, organism-based; parameters: dose 0.8 mg/kg; conditions: in vivo
# [13] = Oral bioavailability in Wistar rat plasma at 0.8 mg/kg by LC-MS/MS analysis; assay type: ADME, organism-based
# [14] = Inhibition of human electron transport chain complex 1 in rat C6 cells assessed as reduction in cellular ATP measured after 24 hrs by CellTiter-Glo assay; assay type: cell-based; conditions: C6, 24 h
# [15] = Inhibition of human electron transport chain complex 1 in mouse 4T1 cells assessed as reduction in cellular ATP measured after 24 hrs by CellTiter-Glo assay; assay type: cell-based; conditions: 4T1, 24 h
# [16] = Inhibition of human electron transport chain complex 1 in human HCT-116 cells assessed as reduction in cellular ATP measured after 24 hrs by CellTiter-Glo assay; assay type: cell-based; conditions: HCT-116, 24 h
# [17] = Inhibition of human electron transport chain complex 1 in dog MDCK cells assessed as reduction in cellular ATP measured after 24 hrs by CellTiter-Glo assay; assay type: cell-based
# [18] = Inhibition of human electron transport chain complex 1 in dog A-72 cells assessed as reduction in cellular ATP measured after 24 hrs by CellTiter-Glo assay; assay type: cell-based; conditions: A-72, 24 h
SMILES,logD [1],"IC50 ([2]; Homo sapiens, NCI-H1299, 24 h)",further results
CN(C(=O)CN1CCC(c2nc(-c3cc4ccccc4o3)cs2)CC1)c1ccncc1,3,96 nM,Fh at 1.5 h [3]: 10%
Cc1ccc2[nH]c(CN3CCC(c4nc(-c5cc6ccccc6o5)cs4)CC3)nc2n1,3,300 nM,–
Cn1c(CN2CCC(c3nc(-c4cc5ccccc5o4)cs3)CC2)nc2ccccc21,4.3,700 nM,–
O=C(c1nc2ccccc2[nH]1)N1CCC(c2nc(-c3cc4ccccc4o3)cs2)CC1,4.3,3000 nM,–
c1ccc2oc(-c3csc(C4CCN(Cc5nc6ccccc6[nH]5)CC4)n3)cc2c1,3.4,200 nM,–
c1ccc2oc(-c3csc(C4CCN(Cc5cn6ccccc6n5)CC4)n3)cc2c1,2.9,340 nM,–
CC(C)(C(=O)Nc1cccc(F)c1)N1CCC(c2nc(-c3cc4ccccc4o3)cs2)CC1,5.7,> 30000 nM,Fh at 1.5 h [3]: 55%
N#Cc1ccc2oc(-c3csc(C4CCN(Cc5nc6ccccc6[nH]5)CC4)n3)cc2c1,3,2000 nM,–
O=C(CN1CCC(c2nc(-c3cc4ccccc4o3)cs2)CC1)Nc1ccncc1,–,70 nM,–
c1ccc(-c2c[nH]c(CN3CCC(c4nc(-c5cc6ccccc6o5)cs4)CC3)n2)cc1,3.7,860 nM,–
c1coc(-c2csc(C3CCN(Cc4nc5ccccc5[nH]4)CC3)n2)c1,2.6,> 30000 nM,–
Cc1nsc(NC(=O)C(C)N2CCC(c3nc(-c4cc5ccccc5o4)cs3)CC2)c1Cl (racemic),5.6,77 nM,clearance [4]: 118 mL/min/kg; Fh at 1.5 h [3]: 61%
c1ccc2oc(-c3csc(C4CCN(Cc5nc6cnccc6[nH]5)CC4)n3)cc2c1,–,38 nM,Vd [5]: 3.2 L/kg; IC50 [6]: 26 nM; IC50 [7]: 37 nM; clearance [8]: 20 mL/min/kg; half-life [9]: 3.1 h; Fh at 1.5 h [3]: 63%; IC50 [10]: 22 nM; Fu [11]: 0.59%; AUC [12]: 1 kg·h/L; bioavailability [13]: 80%
c1ccc2oc(-c3csc(C4CCN(Cc5ncc[nH]5)CC4)n3)cc2c1,2.6,4000 nM,–
CC(c1nc2ccccc2[nH]1)N1CCC(c2nc(-c3cc4ccccc4o3)cs2)CC1 (racemic),3.7,400 nM,–
O=C(CN1CCC(c2nc(-c3cc4ccccc4o3)cs2)CC1)Nc1cncs1,–,155 nM,–
Cn1c(-c2csc(C3CCN(Cc4nc5ccccc5[nH]4)CC3)n2)nc2ccccc21,2.5,20000 nM,–
CC(C)(c1nc2ccccc2[nH]1)N1CCC(c2nc(-c3cc4ccccc4o3)cs2)CC1,3.8,3000 nM,–
c1ccc2oc(-c3csc(C4CCN(Cc5cn6ncccc6n5)CC4)n3)cc2c1,3.1,300 nM,–
O=C(CN1CCC(c2nc(-c3cc4ccccc4o3)cs2)CC1)Nc1cccc(F)c1,–,420 nM,–
c1ccc2oc(-c3csc(C4CCN(c5nnc(-c6ccncc6)o5)CC4)n3)cc2c1,3.3,13400 nM,Fh at 1.5 h [3]: 44%

SMILES,logD [1],"IC50 ([2]; Homo sapiens, NCI-H1299, 24 h)",further results
CCn1c(CN2CCC(c3nc(-c4cc5ccccc5o4)cs3)CC2)nc2ccccc21,3.4,> 30000 nM,–
Fc1ccc2cc(-c3csc(C4CCN(Cc5nc6ccccc6[nH]5)CC4)n3)oc2c1,3.5,500 nM,–
O=C(CN1CCC(c2nc(-c3cc4ccccc4o3)cs2)CC1)Nc1cccc(C(F)(F)F)c1,–,3280 nM,–
c1ccc2oc(-c3csc(C4CCN(Cc5nc6ccccc6s5)CC4)n3)cc2c1,5.6,1760 nM,–
c1ccc2oc(-c3csc(C4CCN(Cc5cn6cccnc6n5)CC4)n3)cc2c1,2.5,730 nM,–
Cc1nsc(NC(=O)CN2CCC(c3nc(-c4cc5ccccc5o4)cs3)CC2)c1Cl,5.1,25 nM,clearance [4]: 163 mL/min/kg; IC50 [14]: 1.7 nM; IC50 [15]: 13 nM; IC50 [16]: 3.9 nM; Fh at 1.5 h [3]: 18%; IC50 [17]: 49 nM; IC50 [18]: 27 nM
c1ccc2oc(-c3csc(C4CCN(Cc5nc6ncncc6[nH]5)CC4)n3)cc2c1,2.6,80 nM,–
O=C(CN1CCC(c2nc(-c3cc4ccccc4o3)cs2)CC1)Nc1ccccc1,–,882 nM,–
Fc1cccc2[nH]c(CN3CCC(c4nc(-c5cc6ccccc6o5)cs4)CC3)nc12,3.7,325 nM,clearance [4]: 18.3 mL/min/kg; Fh at 1.5 h [3]: 57%
c1ccc2[nH]c(CN3CCC(c4nc(-c5nc6ccccc6s5)cs4)CC3)nc2c1,3.1,710 nM,–
c1ccc(-c2csc(C3CCN(Cc4nc5ccccc5[nH]4)CC3)n2)cc1,3,10000 nM,–
O=C(CN1CCC(c2nc(-c3cc4ccccc4o3)cs2)CC1)Nc1ccccc1F,–,3240 nM,–
N#Cc1ccc2nc(CN3CCC(c4nc(-c5cc6ccccc6o5)cs4)CC3)[nH]c2c1,3.4,860 nM,–
c1ccc2oc(-c3csc(C4CCN(Cc5cn6ccncc6n5)CC4)n3)cc2c1,2.7,390 nM,–
"CCc1nccc(N2CCC(N3CCC(c4nc(-c5cc6ccccc6o5)cs4)CC3)C2=O)c1Cl (single isomer, unassigned; form 1)",4.2,–,clearance [4]: 45 mL/min/kg; IC50 ([2]; nci-h1299): 14 nM; Fh at 1.5 h [3]: 40%
"CCc1nccc(N2CCC(N3CCC(c4nc(-c5cc6ccccc6o5)cs4)CC3)C2=O)c1Cl (single isomer, unassigned; form 2)",–,–,"IC50 ([2]; nci-h1299): 950 nM; Fmax ([3]; hepatocytes, 1.5 h): 43%"
Fc1cnc2nc(CN3CCC(c4nc(-c5cc6ccccc6o5)cs4)CC3)[nH]c2c1,3.1,300 nM,–
c1ccc2[nH]c(CN3CCC(c4nc(-c5cc6ncccc6o5)cs4)CC3)nc2c1,2.4,770 nM,–
Cc1ccnc2nc(CN3CCC(c4nc(-c5cc6ccccc6o5)cs4)CC3)[nH]c12,3,300 nM,–
c1ccc2oc(-c3csc(C4CCN(Cc5nc6ccccc6o5)CC4)n3)cc2c1,4.6,1720 nM,–
CCc1nccc(NC(=O)CN2CCC(c3nc(-c4cc5ccccc5o4)cs3)CC2)c1Cl,–,102 nM,–

# From ChEMBL document CHEMBL5046307 (ACS Med Chem Lett, 2022)
